Measured values published in paper PMC3823637 (Neuropharmacology, 2013).

Columns and labels:
Type in all cases: cell-based
[1] = tested on: rat hypothalamic neurons (native AT1R); test: Whole cell patch recordings from neurons in rat hypothalamic slices; details: for effect on Ang II-induced depolarization / effect on Ang-(1-12)-induced depolarization: antagonist/inhibitor 10 μM; for effect on Ang II-induced depolarization: pretreatment of slices by superfusion; for effect on Ang-(1-12)-induced depolarization: prior superfusion of slices
In short: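 Coronal hypothalamic slices (250 μm, vibratome) came from Sprague-Dawley rats, 17-20 days old, of either sex, anaesthetised with 4% isoflurane. Slices were superfused with solution gassed with 95% O2/5% CO2 at 20 ± 1°C. Current-clamp whole-cell recordings were made from neurons […] to the 3rd ventricle. Peptide was puffed by nitrogen from a micropipette at 20-30 min intervals. Slices were pretreated with losartan, PD123319 or captopril at 10 μM each.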

AT1R [2] = target: T1, AT1R (Homo sapiens, UniProt P30556); test: Ca2+-based FLIPR assay, CHO/16z25 cells transiently expressing AT1R
T1 sequence (P30556 1-359): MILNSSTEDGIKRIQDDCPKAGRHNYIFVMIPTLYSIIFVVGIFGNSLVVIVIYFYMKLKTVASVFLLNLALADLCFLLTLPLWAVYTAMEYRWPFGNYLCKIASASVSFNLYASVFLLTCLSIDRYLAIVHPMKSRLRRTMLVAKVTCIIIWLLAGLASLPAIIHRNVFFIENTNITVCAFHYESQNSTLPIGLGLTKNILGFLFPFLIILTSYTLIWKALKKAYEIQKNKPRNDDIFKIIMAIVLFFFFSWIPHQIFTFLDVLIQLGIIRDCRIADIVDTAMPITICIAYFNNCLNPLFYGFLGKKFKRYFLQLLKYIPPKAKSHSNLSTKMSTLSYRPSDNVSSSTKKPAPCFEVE

AT1R [3] = target: T1, AT1R; details: 10 μM losartan; 1 μM Ang II or 10 μM Ang-(1-12), 5 min

Row | effect on Ca2+ response stimulated by Ang-(1-12) (AT1R [2]; 5 μM Ang-(1-12), losartan 0.1-10 μM, pre-incubated 30 min, dose-dependent) | effect on Ang II-induced Ca2+ mobilization (AT1R [2]; COS-7 and CHO cells transfected with AT1R cDNA) | effect on Ang-(1-12)- and Ang II-induced ERK responses (AT1R [3]) | SMILES | effect on Ang II-induced depolarization [1] | effect on Ang-(1-12)-induced depolarization [1] | hypothalamic neurons depolarized of those examined ([1]; Ang II 1 mM in micropipette, pressure ejection) | membrane depolarization, mean amplitude ([1]; Ang II 1 mM in micropipette, pressure ejection, mean ± SEM, n=10) [mV]
1 | – | – | – | C[C@H](CS)C(=O)N1CCC[C@H]1C(=O)O [captopril] | not affected | failed to suppress | – | –
2 | effectively suppressed | suppressed | inhibited | CCCCc1nc(Cl)c(CO)n1Cc1ccc(-c2ccccc2-c2nn[nH]n2)cc1 [losartan] | suppressed | antagonized | – | –
3 | – | – | – | CC[C@H](C)[C@H](NC(=O)[C@H](Cc1ccc(O)cc1)NC(=O)[C@@H](NC(=O)[C@H](CCCNC(=N)N)NC(=O)[C@@H](N)CC(=O)O)C(C)C)C(=O)N[C@@H](Cc1c[nH]cn1)C(=O)N1CCC[C@H]1C(=O)N[C@@H](Cc1ccccc1)C(=O)O [Ang II, angiotensin II] | – | – | 10 of the 27 | 6.9 ± 0.9
4 | – | – | – | Cc1cc(Cn2cnc3c2C[C@@H](C(=O)O)N(C(=O)C(c2ccccc2)c2ccccc2)C3)ccc1N(C)C [PD-123319] | – | not affected | – | –
